From PubChem
CSN inh = inhibitors of CSN-mediated cullin deneddylation, primary screen, biochemical, fluorescence polarization, uHTS. COP9 signalosome complex subunit 5 (Homo sapiens), Q92905. Purified CSN, SCF-Nedd8-OG deneddylation. inhibition, % at 12.5 µM. actives 0.38% (n = 360,000). AID 651999, 2013;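 active means pattern-corrected inhibition above about 35%, with an unprinted fluorescence ratio check between 0.5 and 1.5, limit read from the data, passing the limit was not always enough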;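 further: 0% = enzyme with substrate and 100% = substrate without enzyme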
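Assay system: purified human Csn5 enzyme expressed in HEK293T cells; measure: % inhibition; also added: SCFSkp2-Nedd8OG substrate at 10 nM final; technique: fluorescence polarization; times: reaction 90 min, room temperature; medium: Tris buffer pH 7.5, NaCl, DTT, Tween-20, trehalose, ovalbumin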
TPT1 inhibitor = Candida albicans TPT1 enzyme inhibitors, primary screen, biochemical, fluorescence polarization. recombinant caTPT1, FP RNA substrate dephosphorylation. inhibition, % at 5 µM. actives 0.81% (n = 300,000);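 active means inhibition above the mean of all tested compounds plus 3 SD, set per screening campaign, cut at about 24% in these data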;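 further: plate controls were DMSO alone for no effect and ferristatin control at 100 nM for full effect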
Rev-erbA mod = modulators of Rev-erb alpha DNA binding, primary screen, biochemical, FITC-DNA, fluorescence polarization, uHTS. activity, % at 10 µM. AID 1259318, 2017. Rev-erbα–FITC-DNA binding, 90 min. actives 0.79% (n = 370,000). Nuclear receptor subfamily 1 group D member 1 (Homo sapiens), P20393;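 active means activity above about 14%, limit read from the data; passing the limit was not always enough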;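 further: 0% = DMSO wells with 35 nM protein and 100% = DMSO wells with 750 nM protein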
HNF4A DNA FP = change in binding of human HNF4A to DNA, primary screen, biochemical, fluorescence polarization, FITC-DNA | AID 1224865, 2016 | actives 0.3% (n = 360,000) | 1 h | Hepatocyte nuclear factor 4-alpha (Homo sapiens), P41235 | activity change, % at 10 µM; in the data active means activity change above about 30%, passing the limit was not always enough
TPT1 inh confirm = Candida albicans TPT1 inhibitors, confirmation, biochemical, fluorescence polarization, triplicate; actives 74% (n = 2,400); inhibition, % at 5 µM; shares compounds with TPT1 inhibitor; recombinant caTPT1, RNase T1 coupled;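 active means inhibition above the primary screen limit, the mean inhibition of all tested compounds plus 3 SD, cut at about 25% in these data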
RNase T1 inh = RNase T1 inhibitors, counter-screen for TPT1 inhibitor project, biochemical, fluorescence polarization. shares compounds with TPT1 inhibitor. RNase T1 cleavage, 1536-well. inhibition, % at 5 µM. actives 83% (n = 2,400). AID 2153, 2009;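 active means inhibition above the solvent-only control well mean plus 3 SD, limit set per screening run, cut at about 23% in these data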;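 further: plate controls were DMSO wells with enzyme for no effect and wells without RNase T1 for full effect; inhibitors block cleavage so intact labeled substrate keeps polarization high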
CSN deneddyl val = Csn5 deneddylation inhibitors, confirmation, biochemical, fluorescence polarization, single concentration, SCF-Nedd8OG substrate; shares compounds with CSN inh; Csn5 deneddylation of SCF-Nedd8OG, 90 min; inhibition, % at 16.6 µM; actives 62% (n = 540); in the data active means inhibition above about 50%;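 further: 0% = DMSO with enzyme and 100% = no enzyme wells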
MMP2 cntr CSN = MMP-2 protease inhibition counter-screen, confirmation, counter-screen for CSN deneddylation inhibitor project, biochemical, fluorescence, single concentration. actives 33% (n = 540). inhibition, % at 16.6 µM. recombinant MMP-2, FRET substrate fluorescence, 60 min. shares compounds with CSN inh;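 active means corrected plate-normalized z-score of 5 or more, or -5 or less, or inhibition of 15% or more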;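 further: plate controls were DMSO wells with enzyme for no effect and buffer wells lacking MMP-2 for full effect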
Thrombin cntr = counter-screen for CSN deneddylation inhibitors: bovine thrombin inhibition; shares compounds with CSN inh; bovine thrombin cleavage of Ub4-pepOG, fluorescence polarization; inhibition, % at 16.6 µM; actives 49% (n = 540);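 active means inhibition at or above a set limit, with a fluorescence interference ratio between 0.5 and a set maximum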
Target sequence (P00735 whole entry, looked up): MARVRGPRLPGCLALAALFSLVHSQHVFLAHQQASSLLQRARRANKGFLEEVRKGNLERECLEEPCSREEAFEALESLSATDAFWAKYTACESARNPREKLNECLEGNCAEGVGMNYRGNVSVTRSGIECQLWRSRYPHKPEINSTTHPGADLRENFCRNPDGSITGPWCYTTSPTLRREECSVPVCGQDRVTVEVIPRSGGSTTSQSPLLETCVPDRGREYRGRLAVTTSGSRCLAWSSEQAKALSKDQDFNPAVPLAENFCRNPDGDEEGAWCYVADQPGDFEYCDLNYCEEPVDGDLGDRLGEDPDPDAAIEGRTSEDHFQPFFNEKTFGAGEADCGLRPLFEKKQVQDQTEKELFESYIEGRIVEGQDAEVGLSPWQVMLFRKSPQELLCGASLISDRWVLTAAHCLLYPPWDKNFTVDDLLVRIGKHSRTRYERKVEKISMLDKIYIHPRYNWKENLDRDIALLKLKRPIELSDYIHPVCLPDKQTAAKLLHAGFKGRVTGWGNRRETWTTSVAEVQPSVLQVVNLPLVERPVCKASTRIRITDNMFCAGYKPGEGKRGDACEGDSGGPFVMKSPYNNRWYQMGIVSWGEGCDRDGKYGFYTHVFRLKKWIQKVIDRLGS
Starred values were filed as active, the others as inactive. Hits are enriched below; roughly 1.7% of the tested compounds scored in any of these assays.

How did CCC(=O)c1ccc(OCc2ccccc2)c(OC)c1 do in these assays?
CSN inh: -1.4; TPT1 inhibitor: -2.2; Rev-erbA mod: -1.5; HNF4A DNA FP: -3.9

Results for COc1ccc2sc(N(CCCN(C)C)C(=O)c3ccc(S(=O)(=O)N4CCc5ccccc5C4)cc3)nc2c1 ?
CSN inh: 2.7; TPT1 inhibitor: -6.2; Rev-erbA mod: -3.9; HNF4A DNA FP: 4.9

How did O=C(N/N=C\c1c(O)ccc2ccccc12)c1ccc(S(=O)(=O)N2CCCCC2)cc1 do in these assays?
CSN inh: 95.5*; TPT1 inhibitor: 95.6*; Rev-erbA mod: -5.0; HNF4A DNA FP: 71.1*; TPT1 inh confirm: 100.0*; RNase T1 inh: 100.9*; CSN deneddyl val: 175.6*; MMP2 cntr CSN: -44.0*; Thrombin cntr: 31.6

Results for Cc1c(C#N)c(O)[nH]c(=O)c1N=Nc1ccc(Br)cc1C(=O)O ?
CSN inh: 55.8*; TPT1 inhibitor: 28.7*; Rev-erbA mod: 10.3; HNF4A DNA FP: 86.4*; TPT1 inh confirm: 43.2*; RNase T1 inh: 64.6*; CSN deneddyl val: 20.6; MMP2 cntr CSN: 1.7; Thrombin cntr: 53.4*

How did COc1ccc(OCC2CN(Cc3ccccc3)S(=O)(=O)CCO2)cc1 (centres undefined) do in these assays?
Rev-erbA mod: 0.2

How did O=C(c1ccco1)N1C(=O)c2cccc3cccc1c23 do in these assays?
CSN inh: -3.7; TPT1 inhibitor: -5.0; Rev-erbA mod: -3.2; HNF4A DNA FP: -1.8

What do the screens show for `CCOc1ccc(-n2c(SCC(=O)c3ccc4ccccc4c3)nnc2-c2cccc(Cl)c2)cc1`?
Rev-erbA mod: -1.4

What do the screens show for `O=C(CN1C(=O)S/C(=C\c2ccccn2)C1=O)Nc1ccccc1`?
CSN inh: -2.1; Rev-erbA mod: -8.5; HNF4A DNA FP: 2.9

What do the screens show for `CN(C)c1ccc(/C=C/C(=O)c2ccccc2O)cc1`?
CSN inh: 70.3*; TPT1 inhibitor: 68.2*; Rev-erbA mod: 2.1; HNF4A DNA FP: 27.3; TPT1 inh confirm: 55.4*; RNase T1 inh: 64.1*; CSN deneddyl val: 92.5*; MMP2 cntr CSN: -19.5; Thrombin cntr: 65.4*

What do the screens show for `Cc1ccc(N=Cc2sc(O)c3ccccc23)cc1`?
CSN inh: 40.4*; TPT1 inhibitor: 142.4*; Rev-erbA mod: 9.4; HNF4A DNA FP: 77.2; TPT1 inh confirm: 111.3*; RNase T1 inh: 109.2*; CSN deneddyl val: 82.5*; MMP2 cntr CSN: -10.4; Thrombin cntr: 57.0*

Results for O=C(O)CCCN1C(=O)/C(=C/C=C/c2ccco2)SC1=S ?
CSN inh: 39.5*; TPT1 inhibitor: 84.1*; Rev-erbA mod: -10.5; HNF4A DNA FP: -55.7; TPT1 inh confirm: 37.0*; RNase T1 inh: 38.0*; CSN deneddyl val: 44.7; MMP2 cntr CSN: 44.0*; Thrombin cntr: 21.6*
